The array DNA melting data of Ke et al. (doi:10.1101/2024.01.08.574731)

Legend:
[1] = folding enthalpy; higher = less favourable; fluorescence melt of hairpins on a sequencing array, two-state fit; details: sodium 0.088 M
How it was run: (§1)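 Melting temperature and folding enthalpy were obtained by bootstrapped two-state fitting. Fits used Cy3 fluorescence of library hairpins with annealed Cy3 and quencher oligos on a sequenced MiSeq flow cell, imaged in 50 mM Na-HEPES pH 8.0, 25 mM NaCl in 2.5 °C steps up to 60 °C and normalised to pre-quench Cy3 and control constructs. Four replicates were combined by inverse-variance weighting, and fitted temperatures were raised by 9.35 °C to match UV melts.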

[2] = melting temperature; fluorescence melt of hairpins on a sequencing array, two-state fit, raised by 9.35 °C to match UV melts; details: sodium 0.088 M
How it was run: as §1

Sequence | folding enthalpy [1] | Tm [2]
GTGAAGGAAACTTCAC ((((((....)))))) | -32.5 kcal/mol | 54.1 °C
GTGAATCGAAAGATACAC (((.(((....))).))) | -27.9 kcal/mol | 46.9 °C
GTGAATGGAAACACTCAC ((((.((....)).)))) | -24.6 kcal/mol | 34.4 °C
GTGAATGGAAACATTCGC (.(((((....))))).) | -25.4 kcal/mol | 49.9 °C
GTGACACGAAAGTGACAC (((.(((....))).))) | -39.7 kcal/mol | 58.7 °C
GTGACACGAAAGTGCCAC (((.(((....))).))) | -40.1 kcal/mol | 56.3 °C
GTGACAGAAATGTCAC ((((((....)))))) | -35.7 kcal/mol | 57.6 °C
GTGACAGGAAACTGTCAC (((((((....))))))) | -42.1 kcal/mol | 65.2 °C
GTGACAGGAAACTGTCGC (.(((((....))))).) | -30.2 kcal/mol | 53.9 °C
GTGACAGGAAACTGTTAC ((.((((....)))).)) | -28.1 kcal/mol | 45.4 °C
GTGACCGAAAGGTAACAC ((((((....)))..))) | -16.9 kcal/mol | 47.1 °C
GTGACCGAAAGGTGCAC ((((((....))).))) | -19.9 kcal/mol | 49.4 °C
GTGACGGAAACGTCAC ((((((....)))))) | -32.9 kcal/mol | 68.7 °C
GTGACTCCGAAAGGACAC (((..(((....)))))) | -9.23 kcal/mol | 35.4 °C
GTGACTCGAAAGAGCCAC (((.(((....))).))) | -38.2 kcal/mol | 54.5 °C
GTGACTGAAAAGTCAC ((((((....)))))) | -37.6 kcal/mol | 61 °C
GTGAGACGAAAGTCCAC (((.(((....)))))) | -22.8 kcal/mol | 53.8 °C
GTGAGAGGAAACTCTTGC (..((((....))))..) | -20.3 kcal/mol | 29.4 °C
GTGAGCGGAAACGCTTAC ((.((((....)))).)) | -27.1 kcal/mol | 51.6 °C
GTGAGCGGAAACGTTCGC (.((.((....)).)).) | -27.8 kcal/mol | 43.9 °C
GTGAGGGGAAACCCCCAC (((.(((....))).))) | -31.5 kcal/mol | 49.2 °C
GTGAGGGGAAACCTTCAC ((((.((....)).)))) | -28.8 kcal/mol | 46 °C
GTGAGTCGAAAGACACAC (((.(((....))).))) | -43.2 kcal/mol | 53.8 °C

Sequence | folding enthalpy [1] | Tm [2]
GTGAGTCGAAAGACGCAC (((.(((....))).))) | -34.4 kcal/mol | 60 °C
GTGAGTGGAAACACTCGC (.(((((....))))).) | -33.1 kcal/mol | 54.9 °C
GTGAGTGGAAACGCTCAC (((((.(....).))))) | -42.5 kcal/mol | 53.7 °C
GTGAGTTCGAAAGAACAC (((..(((....)))))) | -15.4 kcal/mol | 44.6 °C
GTGATACCGAAAGGTCAC (((..(((....)))))) | -19.5 kcal/mol | 41.9 °C
GTGATACGAAAGTAACAC (((.(((....))).))) | -34.1 kcal/mol | 47.6 °C
GTGATACGAAAGTAGCAC (((.(((....))).))) | -48.7 kcal/mol | 58.6 °C
GTGATAGAAATATCAC ((((((....)))))) | -32.9 kcal/mol | 46.5 °C
GTGATAGGAAACTATCAC (((((((....))))))) | -42.8 kcal/mol | 56.1 °C
GTGATCCGAAAGGACCAC (((.(((....))).))) | -34.6 kcal/mol | 51.8 °C
GTGATCGAAAGATACCAC ((((((....)))..))) | -10.5 kcal/mol | 26.6 °C
GTGATCGAAAGATGTCAC ((((((....)))..))) | -13.7 kcal/mol | 29.9 °C
GTGATCGAAAGATTGCAC ((((((....)))..))) | -14.5 kcal/mol | 30.4 °C
GTGATCGGAAACGGTCAC ((((.((....)).)))) | -42.8 kcal/mol | 55 °C
GTGATCGGAAACGGTTAC ((.(.((....)).).)) | -29.9 kcal/mol | 31.9 °C
GTGATCTCGAAAGAGCAC (((..(((....)))))) | -25.7 kcal/mol | 45.5 °C
GTGATGAAAATCAC (((((....))))) | -22.8 kcal/mol | 49.6 °C
GTGATGGGAAACCATTAC ((.((((....)))).)) | -31.1 kcal/mol | 43.5 °C
GTGATGGGAAACTATCGC (.(((.(....).))).) | -23.4 kcal/mol | 35.2 °C
GTGATGTCGAAAGACCAC (((..(((....)))))) | -15 kcal/mol | 40.4 °C
GTGATTACGAAAGTACAC (((..(((....)))))) | -10.1 kcal/mol | 27.8 °C
GTGATTCGAAAGAACAC (((.(((....)))))) | -24.8 kcal/mol | 40.9 °C
GTGATTCGAAAGAAGCAC (((.(((....))).))) | -43.9 kcal/mol | 56.5 °C

Sequence | folding enthalpy [1] | Tm [2]
GTGCAAGGAAACTTGCGC (.(((((....))))).) | -27.6 kcal/mol | 59.1 °C
GTGCACCGAAAGGTACAC (((.(((....))).))) | -36.5 kcal/mol | 53.7 °C
GTGCACCGAAAGGTTCAC (((.(((....))).))) | -42 kcal/mol | 50.5 °C
GTGCACGAAAGTGACAC ((((((....))).))) | -25.9 kcal/mol | 52.9 °C
GTGCACGAAAGTGGCCAC ((((((....)))..))) | -13.3 kcal/mol | 40.6 °C
GTGCACGAAAGTGTTCAC ((((((....)))..))) | -12.3 kcal/mol | 37.4 °C
GTGCACGGAAACGTGCGC (.(((((....))))).) | -14.7 kcal/mol | 63.9 °C
GTGCAGCGAAAGCTCAC (((.(((....)))))) | -27 kcal/mol | 50.8 °C
GTGCAGGGAAACCCACAC (((..((....))..))) | -19.2 kcal/mol | 32.4 °C
GTGCAGGGAAACCCGCAC ((((.((....)).)))) | -42.2 kcal/mol | 54.9 °C
GTGCAGGGAAACCTGTGC (..((((....))))..) | -21.6 kcal/mol | 44.6 °C
GTGCAGTCGAAAGACCAC (((..(((....)))))) | -16.4 kcal/mol | 38.7 °C
GTGCATCGAAAGATACAC (((.(((....))).))) | -35.2 kcal/mol | 47 °C
GTGCATGGAAACGTGCAC (((((.(....).))))) | -47 kcal/mol | 55.8 °C
GTGCCACGAAAGTGCAC (((.(((....)))))) | -27.5 kcal/mol | 58.5 °C
GTGCCAGGAAACTGACAC (((.(((....))).))) | -35.5 kcal/mol | 47.5 °C
GTGCCCCGAAAGGGTCAC (((.(((....))).))) | -34.6 kcal/mol | 57.7 °C
GTGCCCGAAAGGGAGCAC ((((((....)))..))) | -25.2 kcal/mol | 55.6 °C
GTGCCCGAAAGGGCCCAC ((((((....)))..))) | -5.79 kcal/mol | 41 °C
GTGCCCGAAAGGGCGCAC ((((((....)))..))) | -8.85 kcal/mol | 64.8 °C
GTGCCCGAAAGGGGACAC ((((((....)))..))) | -12.2 kcal/mol | 67 °C
GTGCCCGAAAGGGGTCAC ((((((....)))..))) | -15.7 kcal/mol | 48.6 °C
GTGCCCGGAAACAGGCAC (((((.(....).))))) | -40.4 kcal/mol | 54.9 °C

Sequence | folding enthalpy [1] | Tm [2]
GTGCCGGGAAACCGGTAC ((.((((....)))).)) | -30.3 kcal/mol | 57.2 °C
GTGCCGGGAAACTGGCGC (.(((.(....).))).) | -30.4 kcal/mol | 53.4 °C
GTGCCTGGAAACAGGTAC ((.((((....)))).)) | -32.7 kcal/mol | 53.6 °C
GTGCGACGAAAGTCACAC (((.(((....))).))) | -43.9 kcal/mol | 54.3 °C
GTGCGAGGAAACTCGCGC (.(((((....))))).) | -18.2 kcal/mol | 66.2 °C
GTGCGCGAAAGCGGTCAC ((((((....)))..))) | -14.1 kcal/mol | 43.5 °C
GTGCGCGAAAGCGTGCAC ((((((....)))..))) | -17.3 kcal/mol | 59.3 °C
GTGCGCGGAAACGCGTAC ((.((((....)))).)) | -20.1 kcal/mol | 65.5 °C
GTGCGCTCGAAAGAGCAC (((..(((....)))))) | -14.1 kcal/mol | 59.9 °C
GTGCGGACGAAAGTCCAC (((..(((....)))))) | -12 kcal/mol | 60.9 °C
GTGCGGGGAAACCCGCGC (.(((((....))))).) | -16.1 kcal/mol | 67.2 °C
GTGCGGGGAAACCCGTGC (..((((....))))..) | -19.2 kcal/mol | 53.8 °C
GTGCGGTCGAAAGACCAC (((..(((....)))))) | -13.3 kcal/mol | 57.5 °C
GTGCGTCCGAAAGGACAC (((..(((....)))))) | -9.8 kcal/mol | 60.4 °C
GTGCGTCGAAAGACTCAC (((.(((....))).))) | -40.2 kcal/mol | 49.6 °C
GTGCGTGGAAACATGCAC ((((.((....)).)))) | -48.5 kcal/mol | 58.4 °C
GTGCTCGAAAGAGAACAC ((((((....)))..))) | -19.6 kcal/mol | 44.5 °C
GTGCTCGAAAGAGACAC ((((((....))).))) | -22.4 kcal/mol | 47.3 °C
GTGCTCGAAAGAGGGCAC ((((((....)))..))) | -22.9 kcal/mol | 48.9 °C
GTGCTCGAAAGAGTCAC ((((((....))).))) | -26.7 kcal/mol | 49.7 °C
GTGCTCGCGAAAGCGCAC (((..(((....)))))) | -17.4 kcal/mol | 49.2 °C
GTGCTGAAAAGCAC (((((....))))) | -28.1 kcal/mol | 66 °C
